# XBP1 UPR activ – activators of adaptive XBP1 UPR arm, primary screen, cell-based, CHO-XBP1 luciferase reporter, luminescence, uHTS | IRE1-XBP1 UPR activation; percent of tunicamycin response, DMSO as zero | activation, % at 20 µM | hit rate 0.33% among 330,000 | AID 463104, 2010;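 active = versus positive control, 20 µM dose yields 30% or more activation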;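 note: 100% = tunicamycin at 10 µg/mL and 0% = DMSO only wells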
#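 Material: CHO cell line with stable XBP1 luciferase reporter; schedule: 16-18 h cell attachment at 37 °C, then 6 h compound exposure; signal: glow luminescence from Steady-Glo reagent; medium: serum-containing F12 medium, 10% FBS; benchmarks: tunicamycin 10 µg/mL and vehicle-only wells; read-out: percent activation relative to tunicamycin reference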
# CHOP inhibitor – inhibitors of CHOP promoter induction, primary screen, cell-based, unfolded protein response, luciferase reporter; CHO-K1 CHOP-promoter luciferase, tunicamycin-induced, 15-18 h; inhibition, % at 10 µM; hit rate 3.8% among 220,000; AID 2732, 2010;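 active = compounds that reduced the stress-induced luciferase reporter signal by more than about 70% of percent inhibition, limit read from the data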;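 note: 0% = tunicamycin plus vehicle and 100% = wells without tunicamycin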
# A1 inh – caspase 3/7 activation in MEF A1-2A-BIM cells, primary screen, A1 inhibitor project, cell-based, luminescence, HTS; Caspase-Glo 3/7 luminescence, 3 h; percent of clofoctol response, vehicle zero; caspase activation, % (no concentration beside the values); hit rate 0.066% among 330,000; AID 2462, 2010;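 active = over half of replicate activation scores above 10%, or exactly half above 10 with the replicate mean above 10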
# CHOP UPR activ – activators of apoptotic CHOP UPR arm, primary screen, cell-based, CHO-CHOP luciferase reporter, luminescence, uHTS | hit rate 0.34% among 330,000 | activation, % at 10 µM | UPR activation; percent of tunicamycin response over DMSO baseline;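 active = at 10 µM dose, activation of 40% or more, normalized to positive control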;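 note: 100% = tunicamycin at 10 µg/mL and 0% = DMSO alone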
#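 Assay system: CHO cells with stable CHOP pathway luciferase reporter; Buffer or medium: F12 plus 10% serum; Times: 16-18 h cell attachment, then 6 h compound exposure, 37 °C; Signal: luciferase luminescence; Read-out basis: percent activation relative to tunicamycin control; Control set: tunicamycin high control, DMSO low control.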
# CHOP inh conf – retest of CHOP induction inhibitors, confirmation, cell-based | shares compounds with CHOP inhibitor | CHO-CHOP promoter luciferase reporter, tunicamycin-induced, luminescence | inhibition, % at 10 µM | hit rate 45% among 2,100 | AID 504437, 2011;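 active = mean of three repeat readings of reporter signal inhibition above a set limit, cut at about 70% in these data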;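 note: 0% = tunicamycin plus vehicle and 100% = wells lacking tunicamycin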
# An asterisk follows results filed as active; ? = inconclusive; nt = not tested or not shown. The full list was thinned out, with hits kept by preference.
SMILES,XBP1 UPR activ,CHOP inhibitor,A1 inh,CHOP UPR activ,CHOP inh conf
CCOC(=O)c1c(C)[nH]c(C(=O)OC/C(O)=C(\C#N)c2nc3ccccc3[nH]2)c1C,-1,100*,0,0,-32
CC1CCCN(C(=O)CCNS(=O)(=O)c2ccc3c(c2)oc(=O)n3C)C1 (configuration not stated),0,nt,1,1,nt
CN(C)c1ccc(/C=C2\C(=N)N3C(=NC2=O)Sc2cc(S(C)(=O)=O)ccc23)cc1,136*,104*,0,16,-9
O=C(NCC(=O)N1CCCCC1)c1sc2ccccc2c1Cl,0,nt,-6,2,nt
CCc1nnc(NC(=O)c2ccc(S(=O)(=O)N3CCN(Cc4ccccc4)CC3)cc2)s1,-3,97*,-1,-1,1
CCCOc1ccc(N2C(=O)CC(SC(=NCC)Nc3cccc(F)c3)C2=O)cc1 (configuration not stated),2,105*,0,-2,108*
COc1cc2[nH]c(=O)n(CCC(=O)N3CCN(c4cc(Cl)ccc4C)CC3)c(=O)c2cc1OC,2,104*,0,2,56
CCN(CC)CCn1c(=N)n(CC(=O)c2ccc(Br)s2)c2ccccc21,0,9,-1,1,nt
O=C1c2[nH]nc(-c3ccccc3O)c2C(c2cccc(Cl)c2)N1Cc1ccco1 (configuration not stated),0,113*,0,4,113*
Cn1cccc1/C=C1\SC(=O)N(CC(=O)Nc2ccc(Cl)cc2)C1=O,-5,101*,1,1,1
COCCCNC(=O)c1cn(CC(C)C)c(=O)c2c1c1ccccc1n2C,2,15,-1,-1,nt
Cc1cccc(Oc2ccc(NC(=O)c3ccccc3C(=O)O)cc2)c1C,-2,8,-1,-1,nt
Cc1ccc(-c2ccc(/C=C3\C(=O)ON=C3c3ccccc3)o2)c([N+](=O)[O-])c1,-3,111*,1,25,80*
COc1ccc(NC(=O)CSc2nnc(NC(=O)CN3CCOCC3)s2)cc1,-2,-1,0,-1,nt
O=c1c(Cl)c(Cl)cnn1-c1ccccc1,nt,101*,nt,nt,96*
C=CCOC(=O)C1=C(C)NC(SCC)=C(C#N)C1c1ccc(Cl)cc1 (configuration not stated),5,102*,0,0,59
Cc1cc(/C=N/n2cnnc2)c(C)n1-c1ccc(OCc2ccc(Cl)cc2)cc1,3,99*,0,17,91*
COc1ccccc1C(=O)NC(=O)COC(=O)CCNS(=O)(=O)c1ccccc1,-1,nt,0,-2,nt
c1ccc2c(c1)ncn2-c1ccc(-c2ccnc(-c3ccncc3)n2)cc1,1,99*,0,-1,6
CCCCCCCC[n+]1cccc2c3ccccc3ccc21,4,47,1,10,nt
CCOC(=O)c1c(NC(=S)N2CCN(C)CC2)sc2c1CCN(C(=O)OCC)C2,2,-4,0,7,nt
CC1CCN(C(=O)CN(c2ccc(Cl)c(C(F)(F)F)c2)S(C)(=O)=O)CC1,-2,26,0,-1,nt
O=C(CN1CCN(c2ncc(C(F)(F)F)cc2Cl)CC1)NCCNc1ncc(C(F)(F)F)cc1Cl,-4,101*,1,-3,106*
CC(C)(C)OC(=O)N[C@@H](Cc1ccccc1)c1nnc(S(=O)(=O)Cc2ccccc2)o1,-5,109*,2,-10,125*
O=C(Cc1c(F)cccc1Cl)Nc1cccc(S(=O)(=O)NC2=NCCCCC2)c1,-5,nt,1,-2,nt
SMILES,XBP1 UPR activ,CHOP inhibitor,A1 inh,CHOP UPR activ,CHOP inh conf
NC(=O)c1nsc(C(=O)N(c2ccccc2)C(C(=O)NCC2CCCO2)c2ccc3ncccc3c2)c1N (configuration not stated),-3,nt,1,0,nt
CCOC(=O)c1c(CN2CCN(C)CC2)oc2ccc(O)cc12,0,22,0,-3,nt
CCCCNC(=O)c1onc(CSc2ccccc2C)c1C(=O)O,-2,38,0,-2,nt
CCN(CC)c1ccc2c(C)cc(=O)oc2c1,3,nt,0,0,nt
Cc1c(C(=O)N/N=C/c2ccc(Cl)cc2)[nH]c2ccc(Cl)cc12,17,98*,0,1,19
COc1ccc(-n2c(-c3cc(-c4ccccc4)sc3N)n[nH]c2=S)cc1,1,100*,1,1,8
Cc1ccc(-n2c(C)cc3c2CC(C)(C)CC3=O)cc1C,1,105*,1,0,38
Cc1ccc(/C=C(\NC(=O)c2ccc(C)cc2)c2nc(=S)[nH][nH]2)cc1,-3,110*,0,-2,4
CC(C)C[C@H](NC(=O)c1[nH]cnc1C(=O)N[C@@H](C)C(=O)OC(C)(C)C)C(=O)OC(C)(C)C,-4,104*,2,1,134*
CCOC(=O)/C(=C\c1ccc(OC(F)F)cc1)C1=Nn2c(nnc2-c2ccc(Cl)cc2)SC1,nt,107*,?,nt,120*
CC1CCCN(C(=O)CSc2nnc(-c3ccc(O)cc3)o2)C1 (configuration not stated),-4,nt,0,3,nt
COC(=O)c1ccccc1NC1=C/C(=N\S(=O)(=O)c2cccs2)c2ccccc2C1=O,-3,107*,-7,2,109*
C=CCn1c(SCC(=O)NC2CCCC2)nc2scc(-c3ccco3)c2c1=O,0,-20,2,1,nt
CSc1ccc(/C=N/n2c(Cc3ccc(Br)cc3)n[nH]c2=S)cc1,-3,101*,0,2,30
CCc1c(C)nc(N)nc1OCC(F)(F)C(F)F,-2,23,0,-2,nt
COc1cc(-n2nnnc2SCC(=O)N2CCN(c3ccc(F)cc3)CC2)c(OC)cc1Cl,nt,98*,nt,nt,49
Cc1cc(C)c(C)c(S(=O)(=O)ON2C(=O)c3ccccc3C2=O)c1C,0,101*,1,14,108*
CCOc1ccc(C(=O)C(CCC(CN(C)C)C(=O)c2ccc(OCC)cc2)CN(C)C)cc1 (configuration not stated),nt,106*,nt,nt,76*
C(=N\Nc1nc(-c2ccccc2)cs1)/c1cccnc1,-1,42,1,4,nt
O=Cc1ccc(Sc2nnc(-c3ccccc3)o2)c([N+](=O)[O-])c1,8,97*,-1,0,-28
Cc1ccc(CN2C(=O)N/C(=C/c3ccc4c(c3)n(C)c(=O)n4C)C2=O)cc1,3,106*,0,0,55
CC1CCc2nc(NC(=O)CSc3nc4ccccc4o3)sc2C1 (configuration not stated),-8,97*,0,-2,23

# High-throughput results: PubChem, several laboratories
